Test results taken from ChEMBL document CHEMBL3352430, “4-Aminopyridyl-based CYP51 inhibitors as anti-Trypanosoma cruzi drug leads with improved pharmacokinetic profile and in vivo potency” (J Med Chem, 2014).

Experiments:
[1] = test system: Trypanosoma cruzi; assay: Antitrypanosomal activity against Trypanosoma cruzi amastigotes infected in mouse C2C12 cells after 72 hrs by DAPI staining method; type: functional, organism-based; settings: C2C12, 72 h
[2] = molecular target: Cytochrome P450 3A4 (Homo sapiens, UniProt P08684); assay: Inhibition of CYP3A4 in human liver microsomes at 1 uM; type: ADME
Cytochrome P450 3A4, sequence (P08684 whole entry): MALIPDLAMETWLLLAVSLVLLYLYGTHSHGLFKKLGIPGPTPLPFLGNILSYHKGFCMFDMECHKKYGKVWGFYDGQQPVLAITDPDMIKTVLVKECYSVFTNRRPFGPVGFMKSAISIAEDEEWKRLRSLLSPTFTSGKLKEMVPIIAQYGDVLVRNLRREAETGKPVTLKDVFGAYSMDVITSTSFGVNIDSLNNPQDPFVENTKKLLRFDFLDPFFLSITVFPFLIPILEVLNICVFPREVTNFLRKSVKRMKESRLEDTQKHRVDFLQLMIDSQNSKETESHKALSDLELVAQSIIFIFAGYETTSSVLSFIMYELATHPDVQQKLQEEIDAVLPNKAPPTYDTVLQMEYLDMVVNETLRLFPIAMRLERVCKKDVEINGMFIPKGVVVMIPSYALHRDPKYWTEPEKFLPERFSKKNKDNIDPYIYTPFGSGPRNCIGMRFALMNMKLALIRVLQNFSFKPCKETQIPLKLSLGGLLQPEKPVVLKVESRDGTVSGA

[3] = test system: Intestine; assay: Drug uptake in mouse intestine at 50 mg/kg, po in 20% Kolliphor measured at 8 hrs post dose; type: ADME, organism-based; set-up: dose 50 mg/kg, route oral; settings: in vivo
Summary of the method: (§1)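 Female Swiss Webster mice, 8 weeks old, given a single 50 mg/kg oral gavage dose in 20% HPβCD or 20% Kolliphor. Tissues taken from three mice at 2 and 8 h post dose. Homogenized by probe sonication in PBS (1:4 w/v), protein precipitated with acetonitrile, and compound measured by LC-MS/MS in μM.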

[4] = test system: Heart; assay: Drug uptake in mouse heart at 50 mg/kg, po in 20% Kolliphor measured at 8 hrs post dose; type: ADME, organism-based; set-up: dose 50 mg/kg, route oral; settings: in vivo; summary of the method: as §1
[5] = test system: Lung; assay: Drug uptake in mouse lung at 50 mg/kg, po in 20% Kolliphor measured at 8 hrs post dose; type: ADME, organism-based; set-up: dose 50 mg/kg, route oral; settings: in vivo; summary of the method: as §1
[6] = test system: Intestine; assay: Drug uptake in mouse intestine at 50 mg/kg, po in 20% HP-beta-CD measured at 8 hrs post dose; type: ADME, organism-based; set-up: dose 50 mg/kg, route oral; settings: in vivo; summary of the method: as §1
[7] = molecular target: Cytochrome P450 2D6 (Homo sapiens, UniProt P10635); assay: Inhibition of CYP2D6 in human liver microsomes at 1 uM; type: ADME
Cytochrome P450 2D6, sequence (P10635 whole entry): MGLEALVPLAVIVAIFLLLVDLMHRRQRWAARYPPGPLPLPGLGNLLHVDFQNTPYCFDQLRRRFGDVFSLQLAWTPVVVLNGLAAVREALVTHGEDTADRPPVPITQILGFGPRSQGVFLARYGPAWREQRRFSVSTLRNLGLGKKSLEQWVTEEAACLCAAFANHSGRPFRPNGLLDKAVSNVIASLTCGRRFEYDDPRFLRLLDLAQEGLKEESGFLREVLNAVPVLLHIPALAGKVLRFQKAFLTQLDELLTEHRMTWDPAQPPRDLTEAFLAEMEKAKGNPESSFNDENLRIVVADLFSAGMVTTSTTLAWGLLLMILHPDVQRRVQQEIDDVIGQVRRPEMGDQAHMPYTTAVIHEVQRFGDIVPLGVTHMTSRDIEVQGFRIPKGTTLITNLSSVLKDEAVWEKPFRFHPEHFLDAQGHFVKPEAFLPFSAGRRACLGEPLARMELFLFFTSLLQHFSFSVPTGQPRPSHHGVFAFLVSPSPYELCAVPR

[8] = Drug uptake in mouse skeletal muscle at 50 mg/kg, po in 20% HP-beta-CD measured at 8 hrs post dose; type: ADME, organism-based, Muscle tissue; set-up: dose 50 mg/kg, route oral; settings: in vivo; summary of the method: as §1
[9] = molecular target: Sterol 14-alpha demethylase (Trypanosoma cruzi (strain CL Brener), UniProt Q7Z1V1); assay: Binding affinity to Trypanosoma cruzi CYP51 by UV-vis titration method; settings: read-out: Kd(app)
Sterol 14-alpha demethylase, sequence (Q7Z1V1 whole entry): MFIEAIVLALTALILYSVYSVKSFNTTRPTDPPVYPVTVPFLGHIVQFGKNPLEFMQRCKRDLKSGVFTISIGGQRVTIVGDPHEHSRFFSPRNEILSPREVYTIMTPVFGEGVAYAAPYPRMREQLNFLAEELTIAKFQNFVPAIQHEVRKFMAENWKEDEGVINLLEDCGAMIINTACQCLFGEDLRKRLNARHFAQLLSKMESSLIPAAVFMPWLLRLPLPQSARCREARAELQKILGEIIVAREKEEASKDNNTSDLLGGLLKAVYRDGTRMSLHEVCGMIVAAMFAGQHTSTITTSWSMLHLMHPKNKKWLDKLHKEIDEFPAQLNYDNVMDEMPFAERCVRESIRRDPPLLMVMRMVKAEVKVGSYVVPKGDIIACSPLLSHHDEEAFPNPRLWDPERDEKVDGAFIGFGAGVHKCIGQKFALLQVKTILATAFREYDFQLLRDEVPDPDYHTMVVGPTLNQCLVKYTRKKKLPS

[10] = test system: Heart; assay: Drug uptake in mouse heart at 50 mg/kg, po in 20% HP-beta-CD measured at 8 hrs post dose; type: ADME, organism-based; set-up: dose 50 mg/kg, route oral; settings: in vivo; summary of the method: as §1
[11] = molecular target: T1, Cytochrome P450 1A2 (Homo sapiens, UniProt P05177); assay: Inhibition of CYP1A2 in human liver microsomes at 1 uM; type: ADME
T1 sequence (P05177 whole entry): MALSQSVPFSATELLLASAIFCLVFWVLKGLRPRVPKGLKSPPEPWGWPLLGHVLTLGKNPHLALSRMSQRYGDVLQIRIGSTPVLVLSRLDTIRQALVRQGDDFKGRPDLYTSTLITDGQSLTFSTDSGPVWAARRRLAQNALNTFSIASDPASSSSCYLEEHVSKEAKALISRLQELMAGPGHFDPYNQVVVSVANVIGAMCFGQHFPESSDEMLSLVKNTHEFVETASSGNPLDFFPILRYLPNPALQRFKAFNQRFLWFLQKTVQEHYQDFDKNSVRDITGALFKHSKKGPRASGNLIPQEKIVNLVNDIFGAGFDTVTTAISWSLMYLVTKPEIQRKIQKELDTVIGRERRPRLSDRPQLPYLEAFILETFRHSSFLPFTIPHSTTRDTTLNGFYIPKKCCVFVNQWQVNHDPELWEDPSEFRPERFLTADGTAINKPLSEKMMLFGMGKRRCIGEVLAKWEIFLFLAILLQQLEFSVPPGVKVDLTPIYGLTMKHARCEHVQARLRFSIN

[12] = test system: C2C12; assay: Cytotoxicity against mouse C2C12 cells up to 10 uM; type: cell-based
Summary of the method: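 Mouse C2C12 myoblasts infected with T. cruzi CA-I/72, then exposed at 24 h postinfection to compound at 10 μM down to 5 pM in 5-fold steps for 72 h at 37 °C. Cells fixed in paraformaldehyde, stained with DAPI and scored by automated imaging. Triplicate wells; uninfected and infected untreated wells as controls.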

[13] = test system: Trypanosoma cruzi; assay: Antitrypanosomal activity against Trypanosoma cruzi Y luc infected in mouse assessed as inhibition of parasitemia at 50 mg/kg, po bid in 20% Kolliphor administered for 4 consecutive days starting on day 3 of infection measured on day 7 post infection relative to vehicle-treated control; type: functional
Summary of the method: (§2)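 Female Swiss Webster mice, 8 weeks old, infected ip with 10^5 T. cruzi Y luc trypomastigotes. Only mice with detectable luminescence on day 3 were treated. Compound given by oral gavage bid for four days, as a suspension in 20% HPβCD or a solution in 20% Kolliphor, five mice per group. Vehicle group and benznidazole 50 mg/kg served as controls. On day 7, mice were injected ip with 150 mg/kg d-luciferin and imaged after 5 min under isoflurane. Percent inhibition calculated against untreated mice; two-tailed paired t test.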

[14] = Drug uptake in mouse skeletal muscle at 50 mg/kg, po in 20% Kolliphor measured at 8 hrs post dose; type: ADME, organism-based, Muscle tissue; set-up: dose 50 mg/kg, route oral; settings: in vivo; summary of the method: as §1
[15] = test system: Liver; assay: Drug uptake in mouse liver at 50 mg/kg, po in 20% Kolliphor measured at 8 hrs post dose; type: ADME, organism-based; set-up: dose 50 mg/kg, route oral; settings: in vivo; summary of the method: as §1
[16] = Drug uptake in mouse fat at 50 mg/kg, po in 20% Kolliphor measured at 8 hrs post dose; type: ADME, organism-based, Adipose tissue; set-up: dose 50 mg/kg, route oral; settings: in vivo; summary of the method: as §1
[17] = test system: Trypanosoma cruzi; assay: Antitrypanosomal activity against Trypanosoma cruzi Y luc infected in mouse assessed as inhibition of parasitemia at 25 mg/kg, po bid in 20% Kolliphor administered for 4 consecutive days starting on day 3 of infection measured on day 7 post infection relative to vehicle-treated control; type: functional; summary of the method: as §2
[18] = test system: Liver; assay: Drug uptake in mouse liver at 50 mg/kg, po in 20% HP-beta-CD measured at 8 hrs post dose; type: ADME, organism-based; set-up: dose 50 mg/kg, route oral; settings: in vivo; summary of the method: as §1
[19] = Drug uptake in mouse fat at 50 mg/kg, po in 20% HP-beta-CD measured at 8 hrs post dose; type: ADME, organism-based, Adipose tissue; set-up: dose 50 mg/kg, route oral; settings: in vivo; summary of the method: as §1
[20] = molecular target: Cytochrome P450 2C9 (Homo sapiens, UniProt P11712); assay: Inhibition of CYP2C9 in human liver microsomes at 1 uM; type: ADME
Cytochrome P450 2C9, sequence (P11712 whole entry): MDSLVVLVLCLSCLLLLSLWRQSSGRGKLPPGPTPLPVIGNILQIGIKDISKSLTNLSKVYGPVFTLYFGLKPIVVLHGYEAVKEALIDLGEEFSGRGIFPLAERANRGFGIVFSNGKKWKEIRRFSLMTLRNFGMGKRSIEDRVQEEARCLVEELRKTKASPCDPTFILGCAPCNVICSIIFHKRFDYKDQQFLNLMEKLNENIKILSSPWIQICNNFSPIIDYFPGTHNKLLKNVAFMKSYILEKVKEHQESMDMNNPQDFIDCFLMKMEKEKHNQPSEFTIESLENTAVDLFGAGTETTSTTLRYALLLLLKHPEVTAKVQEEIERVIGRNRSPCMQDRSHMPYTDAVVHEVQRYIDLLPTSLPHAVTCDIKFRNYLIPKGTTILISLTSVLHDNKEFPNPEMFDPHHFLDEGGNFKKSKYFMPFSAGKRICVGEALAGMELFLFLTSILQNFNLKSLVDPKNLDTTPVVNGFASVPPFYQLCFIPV

[21] = test system: Liver microsome; assay: Half life in rat liver microsomes; type: ADME
[22] = test system: Lung; assay: Drug uptake in mouse lung at 50 mg/kg, po in 20% HP-beta-CD measured at 8 hrs post dose; type: ADME, organism-based; set-up: dose 50 mg/kg, route oral; settings: in vivo; summary of the method: as §1
[23] = test system: Liver; assay: Half life in mouse liver microsomes; type: ADME
[24] = test system: Liver microsome; assay: Half life in human liver microsomes; type: ADME
[25] = test system: Trypanosoma cruzi; assay: Antitrypanosomal activity against Trypanosoma cruzi Y luc infected in mouse assessed as inhibition of parasitemia at 40 mg/kg, ip bid in 60% DMSO administered for 4 consecutive days starting on day 3 of infection measured on day 7 post infection relative to vehicle-treated control
[26] = AUClast in mouse at 50 mg/kg, po in 20% HP-beta-CD; type: ADME, organism-based, Plasma; set-up: time 0 - last, dose 50 mg/kg, route oral; settings: plasma
Summary of the method: (§3)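 Female Swiss Webster mice, 8 weeks old, given one oral gavage dose of 50 mg/kg as a 10 mg/mL preparation in the named vehicle (20% HPβCD suspension or 20% Kolliphor). Plasma sampled at about 0.25, 0.5, 1, 2, 4, 6, 8, 12 and 24 h, n = 3 per time point. Protein precipitated with 5 volumes acetonitrile, filtered, then LC-MS/MS. Values are averages of three mice.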

[27] = Clearance in mouse at 50 mg/kg, po in 20% HP-beta-CD; type: ADME, organism-based; set-up: dose 50 mg/kg, route oral; settings: in vivo; summary of the method: as §3
[28] = Cmax in mouse at 50 mg/kg, po in 20% HP-beta-CD; type: ADME, organism-based; set-up: dose 50 mg/kg, route oral; settings: in vivo; summary of the method: as §3
[29] = Half life in mouse at 50 mg/kg, po in 20% Kolliphor; type: ADME, organism-based; set-up: dose 50 mg/kg, route oral; settings: in vivo; summary of the method: as §3
[30] = Cmax in mouse at 50 mg/kg, po in 20% Kolliphor; type: ADME, organism-based; set-up: dose 50 mg/kg, route oral; settings: in vivo; summary of the method: as §3
[31] = Tmax in mouse at 50 mg/kg, po in 20% Kolliphor; type: ADME, organism-based; set-up: dose 50 mg/kg, route oral; settings: in vivo; summary of the method: as §3
[32] = Half life in mouse at 50 mg/kg, po in 20% HP-beta-CD; type: ADME, organism-based; set-up: dose 50 mg/kg, route oral; settings: in vivo; summary of the method: as §3
[33] = AUClast in mouse at 50 mg/kg, po in 20% Kolliphor; type: ADME, organism-based; set-up: time 0 - last, dose 50 mg/kg, route oral; settings: plasma; summary of the method: as §3
[34] = Tmax in mouse at 50 mg/kg, po in 20% HP-beta-CD; type: ADME, organism-based; set-up: dose 50 mg/kg, route oral; settings: in vivo; summary of the method: as §3
[35] = Clearance in mouse at 50 mg/kg, po in 20% Kolliphor; type: ADME, organism-based; set-up: dose 50 mg/kg, route oral; settings: in vivo; summary of the method: as §3

SMILES | EC50 [1] [µM] | inhibition (INH) [2] [%] | Drug uptake [3] | Drug uptake [4] | Drug uptake [5] | Drug uptake [6] | inhibition (INH) [7] [%] | Drug uptake [8] | Kd [9] [µM] | Drug uptake [10] | inhibition (INH) [11] [%] | Activity [12] | inhibition in vivo at 50 mg/kg [13] [%] | Drug uptake [14] | Drug uptake [15] | Drug uptake [16] | inhibition in vivo at 25 mg/kg [17] [%] | Drug uptake [18] | Drug uptake [19] | inhibition (INH) [20] [%] | further results
O=C(N[C@H](Cc1c[nH]c2ccccc12)C(=O)Nc1ccncc1)c1ccc(-c2cccc(C(F)(F)F)c2)cc1F | 0.039 | 7 | Active | Active | Active | Active | 14 | Active | 0.08 | Active | -16 | Non-toxic | 99.2 | Active | Active | Active | 74.7 | Active | Active | 92 | t1/2 [21]: 0.517 h; Drug uptake [22]: Active; t1/2 [23]: 0.85 h; t1/2 [24]: 0.55 h; inhibition in vivo at 40 mg/kg [25]: 98.5%
O=C(N[C@H](Cc1c[nH]c2ccccc12)C(=O)Nc1ccncc1)c1ccc(-c2ccc(F)c(Cl)c2)cc1F | 0.078 | 29 | Active | Active | Active | Active | 29 | Active | 0.016 | Active | 2 | Non-toxic | 85.2 | Active | Active | Active | 56.7 | Active | Active | 93 | AUC(0-t) [26]: 30.2 µM·h; CL/F [27]: 44.4 mL/min/kg; Cmax [28]: 5.88 µM; half-life [29]: 16.8 h; Cmax [30]: 17.8 µM; Tmax [31]: 0.75 h; t1/2 [21]: 0.417 h; half-life [32]: 5.17 h; AUC(0-t) [33]: 153 µM·h; Tmax [34]: 2.67 h; Drug uptake [22]: Active; t1/2 [23]: 0.9 h; CL/F [35]: 9.28 mL/min/kg; t1/2 [24]: 0.467 h
O=C(N[C@H](Cc1c[nH]c2ccccc12)C(=O)Nc1ccncc1)c1ccc(-c2ccc(F)c(C(F)(F)F)c2)cc1F | 0.17 | 9 | Active | Active | Active | Active | 36 | Active | ≤ 0.01 | Active | 2 | Non-toxic | 97.4 | Active | Active | Active | 89.1 | Active | Active | 96 | AUC(0-t) [26]: 26.6 µM·h; CL/F [27]: 52.5 mL/min/kg; Cmax [28]: 5.1 µM; half-life [29]: 3.1 h; Cmax [30]: 7.35 µM; Tmax [31]: 4.67 h; t1/2 [21]: 0.45 h; half-life [32]: 2.5 h; AUC(0-t) [33]: 84.5 µM·h; Tmax [34]: 4.67 h; Drug uptake [22]: Active; t1/2 [23]: 0.967 h; CL/F [35]: 17.4 mL/min/kg; t1/2 [24]: 0.483 h
